Only some compounds are listed: those with a hit (about 3.9% of all), similar ones and a draw of the others.
TAAR1 antagonist: antagonists of human TAAR1 | Q96RJ0 | CHO RD-HGA16 TAAR1, Fluo-8 calcium fluorescence, antagonist | inhibition, % at 3 µM | hit rate 1.5% among 360,000 | AID 624466;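 active means inhibition above a per-plate cutoff, the mean inhibition of test compounds on that plate plus 3 SD, cut at about 49% in these data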;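 further: 0% = DMSO plus EC80 beta-PEA response and 100% = DMSO alone without agonist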
Target sequence (Q96RJ0 whole entry, looked up): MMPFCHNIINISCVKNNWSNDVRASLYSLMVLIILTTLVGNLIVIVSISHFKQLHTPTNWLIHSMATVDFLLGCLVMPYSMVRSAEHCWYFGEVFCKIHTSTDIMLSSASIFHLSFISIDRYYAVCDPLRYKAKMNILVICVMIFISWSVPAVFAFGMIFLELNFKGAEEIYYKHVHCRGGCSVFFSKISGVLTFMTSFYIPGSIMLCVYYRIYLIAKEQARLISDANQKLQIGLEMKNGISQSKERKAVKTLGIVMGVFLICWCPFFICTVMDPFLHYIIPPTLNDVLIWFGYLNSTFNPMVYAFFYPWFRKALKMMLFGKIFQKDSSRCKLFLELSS
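Test system: RD-HGA16 CHO cells with stable hTAAR1 and Gα16 / Probe or stimulus: EC80 β-phenethylamine stimulus / Times: seeding 17-24 h prior, 75-min 37 °C, 30-min RT dye loading / Detection: Fluo-8 calcium-sensitive fluorescence / Read-out basis: % inhibition scaled between DMSO and EC80 PEA controls / Repeats: singlicate, one well per test compound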
CHRM1 PAM: potentiates human M1 receptor response to acetylcholine. CHO-K1 hM1, Fluo-8 calcium fluorescence, ACh EC20; 0% = ACh EC20, 100% = maximal ACh. hit rate 0.088% among 360,000. AID 588819. activation, % at 3 µM. P11229; in the data active means activation above about 19%, passing the limit was not always enough
TAAR1 ag: agonists of human TAAR1; activation, % at 3 µM; Q96RJ0; hit rate 0.99% among 360,000; CHO RD-HGA16 TAAR1, Fluo-8 calcium fluorescence; vehicle wells 0%, saturating PEA agonist 100%; AID 624467;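 active means activation above the mean activation of all test compounds in the run plus 3 SD, cut at about 38% in these data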
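Test system: RD-HGA16 (CHO) cells co-expressing Gα16 and hTAAR1; dosing: one-point dosing at 3 µM (nominal); timing: 17-24 h seeding, 75 min 37 °C dye, 30 min RT; signal: kinetic Fluo-8 calcium fluorescence; read-out basis: % activation relative to PEA EC100 response; controls: DMSO and PEA EC100; replicates: n 1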
M1 ag: activates human CHRM1 receptor. hit rate 0.33% among 360,000. activation, % at 3 µM. CHO-K1 hM1, Fluo-8 calcium fluorescence, agonist mode; 0% DMSO, 100% acetylcholine EC100. P11229;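 active means activation above the run's mean compound activation plus 3 SD, cut at about 16% in these data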;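 further: peak over basal fluorescence ratio within a 140 s kinetic read after compound addition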
m5-HT2A agonist: mouse HTR2A agonism via beta-arrestin recruitment. P35363. CHO-K1 mHTR2A beta-arrestin complementation, luminescence; percent of 30 µM serotonin response. activation, % at 7.6 µM. hit rate 0.66% among 360,000. AID 624169;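 active means activation above a run cutoff, the mean activation of all tested compounds plus 3 SD, cut at about 14% in these data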;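 further: 0% = plate median of compound wells and 100% = 30 µM serotonin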
CHRM1 antagonist: human CHRM1 antagonism. CHO-K1 hM1, Fluo-8 calcium fluorescence, ACh EC80 antagonist. inhibition, % at 3 µM. hit rate 1.3% among 360,000. AID 588852;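 active means percent inhibition above its own plate's cutoff, namely the mean of that plate's compound wells plus 3 SD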;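 further: peak over basal fluorescence ratio during 140 s after agonist addition; 0% = ACh EC80 plus DMSO and 100% = DMSO alone without agonist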
* marks the source's active call; other numbers are inactive results; . = no result shown.

SMILES	TAAR1 antagonist	CHRM1 PAM	TAAR1 ag	M1 ag	m5-HT2A agonist	CHRM1 antagonist
CCC1(c2ccccc2)NC(=O)N(CC(=O)Nc2ccccc2N2CCCC2)C1=O (stereo unspecified)	3	10	39*	13	2	-14
O=c1c(O)c(-c2cccs2)oc2ccccc12	27	-7	45*	16*	-2	21
COC(=O)c1cn(-c2ccccc2)nc1-c1ccc(OC)cc1	-18	-11	6	-5	0	5
O=C(OCCNc1nc(-c2ccccc2)nc2ccccc12)c1cccnc1	41	8	8	-7	2	-2
CCOC(=O)c1nn(-c2ccccc2)c(-c2ccccc2)c1C(=O)c1ccccc1	24	9	4	-2	3	-6
COc1cccc(/C=N/Nc2ncnc3scc(-c4ccccc4)c23)c1O	43	-17	12	-4	-1	34*
Cc1nn(-c2ccccc2)c(C)c1NC(=O)COC(=O)c1ccccc1	12	2	6	0	2	-5
CC(C)(C)CC(C)(C)NC(=O)Nc1cccc([N+](=O)[O-])c1	-29	-17	3	1	-4	32*
C=CCn1c(SCC(=O)Nc2nc(C)cs2)nnc1C(C)NC(=O)c1ccccc1Cl (stereo unspecified)	-4	-9	15	-3	1	47*
C=CCn1c(=O)n2ncnc2c2c3c(sc21)CCCC3	.	2	.	-8	14	6
C=C(C)C(COc1c2occc2cc2ccc(=O)oc12)OC(C)(C)C(O)COc1c2occc2cc2ccc(=O)oc12 (stereo unspecified)	58*	-15	16	-2	4	23
COCc1[nH]nc2c1C(c1ccc(C)cc1)N(Cc1ccccc1)C2=O (stereo unspecified)	-10	.	0	.	.	.
C/C(=N\NC(=O)C(c1ccccc1)c1ccccc1)c1ccc(O)cc1	21	31*	3	2	7	-39
CCCCN1C(=N)N([C@@H](C)CN2CCC[C@H]2CN2C(N)=NC[C@@H]2Cc2ccccc2)C[C@H]1Cc1ccccc1	-4	-40	6	-13	-13	94*
N#CC1(NC(=O)COc2cc(F)ccc2[N+](=O)[O-])CCCCC1	-12	-11	2	-6	-3	22
Cc1ccc(OCC(=O)NNC(=O)c2ccco2)c(C)c1	-27	13	0	0	6	-7
Cc1ccc(NS(=O)(=O)c2ccc(-n3cccn3)cc2)cc1C	-6	-17	6	-1	-1	28*
COc1ccc(NC(=O)CSc2nc3sc4c(c3c(=O)n2-c2ccc(OC)cc2)CCN(C)C4)cc1	-17	1	0	-5	-1	-1
CCN(CC)CCC/C(=N\O)C(O)(c1ccccc1)c1ccccc1	1	-22	1	-5	-5	95*
O=C(NCC(=O)N1CCN(c2ccccc2)CC1)c1ccc(Cl)cc1	-33	3	1	-2	-2	69*
CCOc1cc(CNCCO)cc(Br)c1OCc1ccc(Cl)cc1	27	9	40*	0	-7	-3
Cc1ccc(C2(c3ccc(C)cc3)CC2C(=O)Nc2ccc([N+](=O)[O-])cc2O)cc1 (stereo unspecified)	13	-20	8	3	-10	25*
Cc1ncccc1C(=O)N1CCCC(CNC(=O)C2(c3ccc(Cl)cc3)CC2)C1 (stereo unspecified)	-21	-15	-4	-8	-1	17
C/C(=N\OCC(=O)OCC(=O)NC(=O)c1ccccc1)c1ccc2c(c1)OCO2	8	5	0	-3	-2	-10
CCCC(C)NC(=S)Nc1cc(C)cc(C)c1 (stereo unspecified)	-32	-3	4	-2	14	2
SMILES	TAAR1 antagonist	CHRM1 PAM	TAAR1 ag	M1 ag	m5-HT2A agonist	CHRM1 antagonist
COc1ccc(C(C(=O)NCC2CCCO2)N(Cc2ccco2)C(=O)c2snc(C(N)=O)c2N)cc1OC (stereo unspecified)	24	2	10	0	-4	-11
CCCN1C(=O)/C(=C/C=C2\N(CC)c3ccccc3C2(C)C)SC1=S	23	0	26	7	2	5
CCS(=O)(=O)c1ncc(Cl)c(C(=O)Nc2ccc(S(=O)(=O)N(C)c3ccccc3)cc2)n1	56*	-24	6	-6	-11	88*
O=C(CCCSc1nc2ccccc2[nH]1)N1CCN(c2ccc([N+](=O)[O-])cc2)CC1	1	-18	-1	0	2	43*
COc1cc2c(cc1NC(=S)Nc1ccccc1C)oc1ccccc12	2	25*	2	-5	-5	-15
COc1ccccc1CNC(=O)CCNS(=O)(=O)c1cccc2nonc12	-2	7	0	-4	1	-10
Cc1ccccc1-c1nc(CS(=O)CC(=O)NCCc2ccc(Cl)cc2)c(C)o1 (stereo unspecified)	-17	13	18	-3	-5	-17
Cc1ccc(CN2CCN(CCCn3cnc4c(OCc5ccccc5)ncnc43)CC2)cc1	11	-26	2	-8	1	47*
Nc1nonc1C(=O)NCCNCc1cc(Br)ccc1OCc1ccccc1F	51*	-3	40*	-2	-6	17
O=C(c1ccc(Br)o1)N1CCN(C/C=C/c2ccccc2)CC1	4	-2	9	-6	-4	2
O=C1C(F)=CC(COC(c2ccccc2)(c2ccccc2)c2ccccc2)OC1n1cc(F)c(=O)[nH]c1=O (stereo unspecified)	54*	0	9	-3	-7	6
Cc1ccc(OCCCC(=O)N2CCN(S(=O)(=O)c3cccc(F)c3)CC2)cc1	3	9	13	-2	1	-28
COc1ccc(C2CC3(CC(C)(C)NC(=S)N3)Oc3cc(O)cc(C)c32)cc1 (stereo unspecified)	2	3	1	-6	1	-5
O=C(NCC1CCCO1)C(c1cccs1)N(Cc1cccs1)C(=O)Cn1nnc(-c2cccs2)n1 (stereo unspecified)	49*	-5	14	1	-4	7
CNc1nnc(SCC(=O)c2c(N)n(C3CC3)c(=O)[nH]c2=O)s1	-8	3	0	-2	-2	-8
CC(OC(=O)C1CSC2(C)CCC(=O)N12)C(=O)Nc1ccc(F)cc1 (stereo unspecified)	3	12	10	-1	0	-8
CCCN(CC(=O)Nc1ccccc1OC)C(=O)c1ccc(=O)[nH]c1	-27	13	1	2	-2	-23
COc1cccc(CC2(CO)CCN(S(=O)(=O)N(C)C)CC2)c1	14	-10	1	-2	-1	3
CC(C)c1cccc(OCC(=O)Nc2ccc(S(=O)(=O)Nc3ccccn3)cc2)c1	-12	4	-4	-8	-3	3

Screening data deposited in PubChem BioAssay by The Scripps Research Institute Molecular Screening Center.
